In ChEMBL document CHEMBL4219021, “Discovery of a Small-Molecule Degrader of Bromodomain and Extra-Terminal (BET) Proteins with Picomolar Cellular Potencies and Capable of Achieving Tumor Regression” (J Med Chem, 2018):
Values belong to the molecule of their own block, whether it stands above or below them. The source made the active and inactive calls. The calls are words filed in the database; no cut-off is given here.

Columns and labels:
[1] = target: T1, Protein cereblon/Bromodomain-containing protein 2/Cullin-4A (Homo sapiens) (UniProt P25440+Q96SW2+Q13619); test: Induction of cereblon/cullin 4A-mediated BRD2 degradation in human RS4:11 cells at 3 to 30 nM after 3 hrs by Western blot method; assay type: cell-based
Summary of the method: (§1)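 RS4;11 cells (2 × 10⁶/well) treated for 3 h at the indicated concentrations. Lysed in RIPA with protease inhibitors and immunoblotted for BRD2, BRD3 and BRD4 with specific antibodies.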

[2] = target: T2, Protein cereblon/Bromodomain-containing protein 3/Cullin-4A (Homo sapiens) (UniProt Q15059+Q96SW2+Q13619); test: Induction of cereblon/cullin 4A-mediated BRD3 degradation in human RS4:11 cells at 3 to 30 nM after 3 hrs by Western blot method; assay type: cell-based
Summary of the method: (§2)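 Western blot of RS4;11 cells (2 × 10⁶ cells/well) in RPMI 1640 with 10% FBS, 37 °C, 5% CO₂, used within three months of thawing. Compound exposure was 3 h or 24 h at the indicated concentrations. Cells were lysed in RIPA with protease inhibitors, and BRD2, BRD3 and BRD4 were detected with specific antibodies, with GAPDH as loading control.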

[3] = target: T3, Bromodomain-containing protein 2 (Homo sapiens, UniProt P25440); test: Inhibition of FAM-labeled ZBA248 binding to recombinant N-terminal His6-tagged BRD2 bromodomain 2 (349 to 460 residues) (unknown origin) expressed in Escherichia coli Rosetta2 DE3 after 30 mins by fluorescence polarization assay
[4] = target: T4, Bromodomain-containing protein 4 (Homo sapiens, UniProt O60885); test: Inhibition of FAM-labeled ZBA248 binding to recombinant N-terminal His6-tagged BRD4 bromodomain 1 (44 to 168 residues) (unknown origin) expressed in Escherichia coli Rosetta2 DE3 after 30 mins by fluorescence polarization assay
[5] = target: T4, Bromodomain-containing protein 4; test: Inhibition of FAM-labeled ZBA248 binding to recombinant N-terminal His6-tagged BRD4 bromodomain 2 (333 to 460 residues) (unknown origin) expressed in Escherichia coli Rosetta2 DE3 after 30 mins by fluorescence polarization assay
[6] = target: T3, Bromodomain-containing protein 2; test: Inhibition of FAM-labeled ZBA248 binding to recombinant N-terminal His6-tagged BRD2 bromodomain 1 (72 to 205 residues) (unknown origin) expressed in Escherichia coli Rosetta2 DE3 after 30 mins by fluorescence polarization assay
[7] = target: T5, Bromodomain-containing protein 3 (Homo sapiens, UniProt Q15059); test: Inhibition of FAM-labeled ZBA248 binding to recombinant N-terminal His6-tagged BRD3 bromodomain 2 (306 to 417residues) (unknown origin) expressed in Escherichia coli Rosetta2 DE3 after 30 mins by fluorescence polarization assay
[8] = target: T5, Bromodomain-containing protein 3; test: Inhibition of FAM-labeled ZBA248 binding to recombinant N-terminal His6-tagged BRD3 bromodomain 1 (24 to 144 residues) (unknown origin) expressed in Escherichia coli Rosetta2 DE3 after 30 mins by fluorescence polarization assay
[9] = target: T6, Protein cereblon/Bromodomain-containing protein 4/Cullin-4A (Homo sapiens) (UniProt O60885+Q96SW2+Q13619); test: Induction of cereblon/cullin 4A-mediated BRD4 degradation in human RS4:11 cells at 30 to 1000 nM after 24 hrs by Western blot method; assay type: cell-based; summary of the method: as §2
[10] = target: T2, Protein cereblon/Bromodomain-containing protein 3/Cullin-4A (Homo sapiens); test: Induction of cereblon/cullin 4A-mediated BRD3 degradation in human RS4:11 cells at 30 to 1000 nM after 24 hrs by Western blot method; assay type: cell-based; summary of the method: as §2
[11] = target: T2, Protein cereblon/Bromodomain-containing protein 3/Cullin-4A (Homo sapiens); test: Induction of cereblon/cullin 4A-mediated BRD3 degradation in human RS4:11 cells at 100 to 300 nM after 3 hrs by Western blot method; assay type: cell-based; summary of the method: as §1
[12] = tested on: MOLM-13; test: Cytotoxicity against human MOLM13 cells assessed as cell growth inhibition after 4 days by WST-8 assay; assay type: functional, cell-based; details: MOLM-13, 96 h
[13] = target: T1, Protein cereblon/Bromodomain-containing protein 2/Cullin-4A (Homo sapiens); test: Induction of cereblon/cullin 4A-mediated BRD2 degradation in human RS4:11 cells at 30 to 1000 nM after 24 hrs by Western blot method; assay type: cell-based
Summary of the method: (§3)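 RS4;11 cells (2 × 10⁶/well) treated for 24 h at the indicated concentrations. Lysed in RIPA with protease inhibitors and immunoblotted for BRD2, BRD3, BRD4, c-Myc and PARP, with GAPDH as loading control.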

[14] = target: T6, Protein cereblon/Bromodomain-containing protein 4/Cullin-4A (Homo sapiens); test: Induction of cereblon/cullin 4A-mediated BRD4 degradation in human RS4:11 cells at 100 to 300 nM after 3 hrs by Western blot method; assay type: cell-based; summary of the method: as §2
[15] = tested on: RS4-11; test: Induction of apoptosis in human RS4:11 cells at 30 to 300 nM after 24 hrs by Annexin-V/propidium iodide staining based flow cytometry; assay type: functional, cell-based
Summary of the method: (§4)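 RS4;11 or MOLM-13 cells treated with compound for 24 h, then analyzed by flow cytometry. Cell cycle read by propidium iodide staining and apoptosis by annexin V/propidium iodide staining.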

[16] = species on record: Homo sapiens; test: Induction of cereblon/cullin 4A-mediated BET degradation in human RS4:11 cells assessed as downregulation of c-myc protein level at 300 to 1000 nM after 24 hrs by Western blot method; assay type: cell-based; summary of the method: as §3
[17] = tested on: MOLM-13; test: Induction of cell cycle arrest in human MOLM13 cells after 24 hrs by propidium iodide staining based flow cytometry; assay type: functional; summary of the method: as §4
[18] = target: T1, Protein cereblon/Bromodomain-containing protein 2/Cullin-4A (Homo sapiens); test: Induction of cereblon/cullin 4A-mediated BRD2 degradation in human RS4:11 cells at 100 to 300 nM after 3 hrs by Western blot method; assay type: cell-based; summary of the method: as §1
[19] = tested on: MOLM-13; test: Induction of apoptosis in human MOLM13 cells at 30 to 300 nM after 24 hrs by Annexin-V/propidium iodide staining based flow cytometry; assay type: functional, cell-based; summary of the method: as §4
[20] = tested on: RS4-11; test: Cytotoxicity against human RS4:11 cells assessed as cell growth inhibition after 4 days by WST-8 assay; assay type: functional, cell-based; details: RS4-11, 96 h
[21] = tested on: RS4-11; test: Induction of cell cycle arrest in human RS4:11 cells after 24 hrs by propidium iodide staining based flow cytometry; assay type: functional; summary of the method: as §4
[22] = target: T1, Protein cereblon/Bromodomain-containing protein 2/Cullin-4A (Homo sapiens); test: Induction of cereblon/cullin 4A-mediated BRD2 degradation in human RS4:11 cells at 30 to 300 nM after 3 hrs by Western blot method; assay type: cell-based; summary of the method: as §1
[23] = target: T2, Protein cereblon/Bromodomain-containing protein 3/Cullin-4A (Homo sapiens); test: Induction of cereblon/cullin 4A-mediated BRD3 degradation in human RS4:11 cells at 30 to 300 nM after 3 hrs by Western blot method; assay type: cell-based; summary of the method: as §2
[24] = target: T6, Protein cereblon/Bromodomain-containing protein 4/Cullin-4A (Homo sapiens); test: Induction of cereblon/cullin 4A-mediated BRD4 degradation in human RS4:11 cells at 30 to 300 nM after 3 hrs by Western blot method; assay type: cell-based; summary of the method: as §2
[25] = target: T6, Protein cereblon/Bromodomain-containing protein 4/Cullin-4A (Homo sapiens); test: Induction of cereblon/cullin 4A-mediated BRD4 degradation in human RS4:11 cells at 30 to 1000 nM after 3 hrs by Western blot method; assay type: cell-based; summary of the method: as §2
[26] = target: T1, Protein cereblon/Bromodomain-containing protein 2/Cullin-4A (Homo sapiens); test: Induction of cereblon/cullin 4A-mediated BRD2 degradation in human RS4:11 cells at 30 to 1000 nM after 3 hrs by Western blot method; assay type: cell-based; summary of the method: as §1
[27] = target: T2, Protein cereblon/Bromodomain-containing protein 3/Cullin-4A (Homo sapiens); test: Induction of cereblon/cullin 4A-mediated BRD3 degradation in human RS4:11 cells at 30 to 1000 nM after 3 hrs by Western blot method; assay type: cell-based; summary of the method: as §2
[28] = target: T1, Protein cereblon/Bromodomain-containing protein 2/Cullin-4A (Homo sapiens); test: Induction of cereblon/cullin 4A-mediated BRD2 degradation in human MOLM13 cells after 3 hrs by Western blot method; assay type: cell-based
[29] = target: T6, Protein cereblon/Bromodomain-containing protein 4/Cullin-4A (Homo sapiens); test: Induction of cereblon/cullin 4A-mediated BRD4 degradation in human MOLM13 cells after 3 hrs by Western blot method; assay type: cell-based
[30] = target: T2, Protein cereblon/Bromodomain-containing protein 3/Cullin-4A (Homo sapiens); test: Induction of cereblon/cullin 4A-mediated BRD3 degradation in human MOLM13 cells after 3 hrs by Western blot method; assay type: cell-based
[31] = target: T1, Protein cereblon/Bromodomain-containing protein 2/Cullin-4A (Homo sapiens); test: Induction of cereblon/cullin 4A-mediated BRD2 degradation in human RS4:11 cells at 3 to 10 nM after 3 hrs by Western blot method; assay type: cell-based; summary of the method: as §1
[32] = target: T2, Protein cereblon/Bromodomain-containing protein 3/Cullin-4A (Homo sapiens); test: Induction of cereblon/cullin 4A-mediated BRD3 degradation in human RS4:11 cells at 3 to 10 nM after 3 hrs by Western blot method; assay type: cell-based; summary of the method: as §2
[33] = target: T6, Protein cereblon/Bromodomain-containing protein 4/Cullin-4A (Homo sapiens); test: Induction of cereblon/cullin 4A-mediated BRD4 degradation in human RS4:11 cells at 3 to 10 nM after 3 hrs by Western blot method; assay type: cell-based; summary of the method: as §2

T2 sequence (Q13619 whole entry, looked up): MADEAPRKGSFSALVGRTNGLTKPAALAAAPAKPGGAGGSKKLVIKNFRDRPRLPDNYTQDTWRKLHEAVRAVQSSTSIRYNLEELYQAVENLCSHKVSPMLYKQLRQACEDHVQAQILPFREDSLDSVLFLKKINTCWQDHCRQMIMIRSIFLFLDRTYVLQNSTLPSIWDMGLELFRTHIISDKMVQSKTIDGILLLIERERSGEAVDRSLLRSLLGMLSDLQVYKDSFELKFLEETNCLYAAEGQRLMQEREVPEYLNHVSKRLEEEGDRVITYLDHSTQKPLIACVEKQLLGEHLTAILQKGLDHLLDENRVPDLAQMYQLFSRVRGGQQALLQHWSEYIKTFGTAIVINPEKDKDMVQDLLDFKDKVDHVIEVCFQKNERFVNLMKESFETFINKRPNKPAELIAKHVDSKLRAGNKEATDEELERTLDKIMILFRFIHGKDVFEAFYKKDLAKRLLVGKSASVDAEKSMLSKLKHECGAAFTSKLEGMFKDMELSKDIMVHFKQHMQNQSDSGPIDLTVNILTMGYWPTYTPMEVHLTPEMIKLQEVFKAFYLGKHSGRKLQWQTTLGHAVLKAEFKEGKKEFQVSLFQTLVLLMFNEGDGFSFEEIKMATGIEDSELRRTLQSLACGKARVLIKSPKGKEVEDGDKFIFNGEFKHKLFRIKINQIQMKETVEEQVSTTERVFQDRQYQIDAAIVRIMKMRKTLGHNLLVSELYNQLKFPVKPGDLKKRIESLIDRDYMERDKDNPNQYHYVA
T2 sequence (Q15059 whole entry, looked up): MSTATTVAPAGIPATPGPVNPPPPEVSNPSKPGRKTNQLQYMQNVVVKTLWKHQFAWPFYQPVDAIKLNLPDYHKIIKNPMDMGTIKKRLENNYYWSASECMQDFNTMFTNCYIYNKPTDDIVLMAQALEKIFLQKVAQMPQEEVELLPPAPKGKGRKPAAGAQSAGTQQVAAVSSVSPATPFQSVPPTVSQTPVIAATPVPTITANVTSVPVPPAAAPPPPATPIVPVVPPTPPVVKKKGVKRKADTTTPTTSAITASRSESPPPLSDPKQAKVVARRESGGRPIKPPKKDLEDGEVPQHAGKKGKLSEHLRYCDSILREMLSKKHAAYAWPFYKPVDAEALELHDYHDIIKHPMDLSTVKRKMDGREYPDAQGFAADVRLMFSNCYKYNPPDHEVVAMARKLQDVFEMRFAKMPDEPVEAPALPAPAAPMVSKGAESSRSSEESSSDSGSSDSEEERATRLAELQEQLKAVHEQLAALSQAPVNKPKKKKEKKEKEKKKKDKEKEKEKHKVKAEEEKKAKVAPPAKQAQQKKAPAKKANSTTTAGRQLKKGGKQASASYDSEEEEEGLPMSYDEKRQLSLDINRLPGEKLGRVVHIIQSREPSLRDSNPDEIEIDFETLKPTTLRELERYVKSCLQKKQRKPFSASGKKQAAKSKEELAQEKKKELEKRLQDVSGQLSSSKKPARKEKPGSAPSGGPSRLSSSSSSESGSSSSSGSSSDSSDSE
T2 sequence (Q96SW2 whole entry, looked up): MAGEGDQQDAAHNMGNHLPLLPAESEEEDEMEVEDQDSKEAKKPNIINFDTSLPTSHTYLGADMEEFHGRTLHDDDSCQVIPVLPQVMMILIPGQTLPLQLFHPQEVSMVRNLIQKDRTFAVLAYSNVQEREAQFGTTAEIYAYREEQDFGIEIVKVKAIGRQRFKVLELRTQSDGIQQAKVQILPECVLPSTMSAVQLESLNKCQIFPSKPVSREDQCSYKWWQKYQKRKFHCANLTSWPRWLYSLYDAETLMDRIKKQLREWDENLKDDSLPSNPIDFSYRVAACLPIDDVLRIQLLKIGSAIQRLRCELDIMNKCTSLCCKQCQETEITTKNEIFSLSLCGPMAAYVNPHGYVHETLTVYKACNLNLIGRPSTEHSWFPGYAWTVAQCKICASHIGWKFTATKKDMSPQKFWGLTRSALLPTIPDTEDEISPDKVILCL
T5 sequence (Q15059 whole entry, the tested form may be a part): as the sequence (Q15059 whole entry, looked up) above
T1 sequence (P25440 whole entry, looked up): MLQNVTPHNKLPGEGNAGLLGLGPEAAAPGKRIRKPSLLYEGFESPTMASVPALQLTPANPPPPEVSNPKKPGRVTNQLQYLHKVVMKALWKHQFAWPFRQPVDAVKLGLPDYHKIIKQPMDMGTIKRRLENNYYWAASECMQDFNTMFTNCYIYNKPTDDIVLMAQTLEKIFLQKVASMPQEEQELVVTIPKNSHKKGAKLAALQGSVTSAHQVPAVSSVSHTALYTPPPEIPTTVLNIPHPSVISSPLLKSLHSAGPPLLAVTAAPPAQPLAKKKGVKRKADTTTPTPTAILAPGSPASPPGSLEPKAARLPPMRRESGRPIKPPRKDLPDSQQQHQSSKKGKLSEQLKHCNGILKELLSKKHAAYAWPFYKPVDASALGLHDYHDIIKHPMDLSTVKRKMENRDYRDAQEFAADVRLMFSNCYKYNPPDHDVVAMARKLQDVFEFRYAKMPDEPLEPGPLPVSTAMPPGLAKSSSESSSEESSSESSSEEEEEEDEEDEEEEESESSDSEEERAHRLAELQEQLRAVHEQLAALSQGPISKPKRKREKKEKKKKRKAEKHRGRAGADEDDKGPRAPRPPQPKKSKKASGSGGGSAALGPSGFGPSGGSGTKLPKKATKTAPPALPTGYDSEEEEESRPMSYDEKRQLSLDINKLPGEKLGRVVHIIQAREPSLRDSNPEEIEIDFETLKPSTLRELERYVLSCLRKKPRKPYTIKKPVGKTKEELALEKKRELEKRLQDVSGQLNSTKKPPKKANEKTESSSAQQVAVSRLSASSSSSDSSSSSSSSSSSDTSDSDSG
T1 sequence (Q13619 whole entry, looked up): as the sequence (Q13619 whole entry, looked up) above
T1 sequence (Q96SW2 whole entry, looked up): as the sequence (Q96SW2 whole entry, looked up) above
T3 sequence (P25440 whole entry, the tested form may be a part): as the sequence (P25440 whole entry, looked up) above

- Activity [1]: Active
- Activity [2]: Active
SMILES: Cc1sc2c(c1C)C(c1ccc(Cl)cc1)=N[C@@H](CC(=O)Nc1ccc(OCCOCCOCCOCCNc3cccc4c3C(=O)N(C3CCC(=O)NC3=O)C4=O)cc1)c1nnc(C)n1-2 (stereo partly drawn)

- IC50 [3]: 224 nM
- Ki [3]: 57.3 nM
- IC50 [4]: 484 nM
- Ki [4]: 152 nM
- IC50 [5]: 630 nM
- Ki [5]: 205 nM
- IC50 [6]: 218 nM
- Ki [6]: 101 nM
- IC50 [7]: 189 nM
- Ki [7]: 42.4 nM
- IC50 [8]: 294 nM
- Ki [8]: 82.1 nM
SMILES: CNC(=O)c1ncc2c(n1)[nH]c1cc(-c3c(C)noc3C)c(OC)cc12

- Activity [9]: inactive
- Activity [10]: inactive
- IC50 [3]: 3.9 nM
- Ki [3]: 0.27 nM
- IC50 [4]: 7 nM
- Ki [4]: 0.5 nM
- Activity [11]: inactive
- Activity [13]: inactive
- Activity [14]: inactive
- IC50 [5]: 7 nM
- Ki [5]: 1 nM
- IC50 [6]: 3.1 nM
- Ki [6]: 0.9 nM
- IC50 [7]: 1.9 nM
- Ki [7]: 0.21 nM
- Activity [18]: inactive
- IC50 [8]: 6.6 nM
- Ki [8]: 0.18 nM
SMILES: CCn1nc(C2CC2)cc1Nc1nc(C(=O)NC)nc2[nH]c3cc(-c4c(C)noc4C)c(OC)cc3c12
- IC50 [12]: 25.6 nM
- Activity [15]: inactive
- Activity [16]: Active
- Activity [17]: Dose-dependent effect
- Activity [19]: inactive
- IC50 [20]: 24.1 nM
- Activity [21]: Dose-dependent effect

- Activity [22]: Active
- Activity [23]: Active
- Activity [24]: Active
SMILES: Cc1sc2c(c1C)C(c1ccc(Cl)cc1)=N[C@@H](CC(=O)NCCCCNC(=O)COc1cccc3c1C(=O)N(C1CCC(=O)NC1=O)C3=O)c1nnc(C)n1-2 (stereo partly drawn)
- IC50 [12]: 657 nM

- Activity [25]: inactive
- Activity [26]: inactive
- Activity [27]: inactive
SMILES: CCn1nc(C2CC2)cc1Nc1nc(C(=O)NCCCCCc2cccc3c2CN(C2CCC(=O)N(C)C2=O)C3=O)nc2[nH]c3cc(-c4c(C)noc4C)c(OC)cc3c12 (stereo not drawn)
- IC50 [12]: 83.4 nM
- IC50 [20]: 35.1 nM

- Activity [28]: Active
- Activity [29]: Active
- Activity [30]: Active
SMILES: CCn1nc(C2CC2)cc1Nc1nc(C(=O)NCCCCCCCNc2cccc3c2C(=O)N(C2CCC(=O)NC2=O)C3=O)nc2[nH]c3cc(-c4c(C)noc4C)c(OC)cc3c12 (stereo not drawn)
- IC50 [12]: 1.2 nM
- IC50 [20]: 0.2 nM

- Activity [31]: Active
- Activity [32]: Active
- Activity [33]: Active
SMILES: CCn1nc(C2CC2)cc1Nc1nc(C(=O)NCCCCNC(=O)COc2cccc3c2C(=O)N(C2CCC(=O)NC2=O)C3=O)nc2[nH]c3cc(-c4c(C)noc4C)c(OC)cc3c12 (stereo not drawn)
- IC50 [12]: 45.5 nM
- IC50 [20]: 4.3 nM

- Activity [28]: Active
- Activity [29]: Active
- Activity [30]: Active
SMILES: CCn1nc(C2CC2)cc1Nc1nc(C(=O)NCCCCCNc2cccc3c2C(=O)N(C2CCC(=O)NC2=O)C3=O)nc2[nH]c3cc(-c4c(C)noc4C)c(OC)cc3c12 (stereo not drawn)
- IC50 [12]: 2.1 nM
- IC50 [20]: 0.14 nM
